# Measles CPE: compounds protecting cells from measles virus cytopathic effect, primary screen, measles RdRp inhibitor project, single point, MLSMR library, absorbance | hit rate 1.5% among 140,000 | Measles virus-infected cells, CPE protection | protection (pct of control), % at 4 µM | AID 841, 2007; in the data active = protection mostly above about 24%, no sharp cut-off; inactive = mostly below about 26%
# RAM inhibit: inhibitors of the yeast RAM network, primary screen, dse1pr::URA3 reporter, 5-FOA selection; hit rate 1.8% among 190,000; inhibition, % at 50 µM; S. cerevisiae dse1pr::URA3 reporter, 5-FOA growth OD615, 2 d; analog-sensitive cbk1-as2 kinase mutant strain;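 active = inhibition above a set limit, 3 SD over mean compound inhibition, cut at about 8.4% in these data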;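 note: 0% = DMSO-only wells with no growth and 100% = 10 µM 1-NA-PP1 full growth; inhibition rescues growth on 5-FOA so higher OD means more RAM inhibition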
# MDM2 E3 inh: MDM2-luciferase reporter signal enhancers, primary screen, MDM2 E3 ligase inhibitor project, cell-based, luminescence, 1536-well. E3 ubiquitin-protein ligase Mdm2 (Homo sapiens), Q00987. AID 1230, 2008. cell-based MDM2 ubiquitination luciferase reporter, 2 h; 0 = plate control, 100 = twice control, blank-subtracted. signal enhancement, % at 5 µM. hit rate 0.11% among 210,000;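 active = signal enhancement of 30% or more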;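 note: luminescence tracks abundance of the self-degrading MDM2-luciferase fusion protein; higher signal means inhibition of MDM2 E3 ligase activity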
# Target sequence (Q00987 whole entry, looked up, the tested form may be a part): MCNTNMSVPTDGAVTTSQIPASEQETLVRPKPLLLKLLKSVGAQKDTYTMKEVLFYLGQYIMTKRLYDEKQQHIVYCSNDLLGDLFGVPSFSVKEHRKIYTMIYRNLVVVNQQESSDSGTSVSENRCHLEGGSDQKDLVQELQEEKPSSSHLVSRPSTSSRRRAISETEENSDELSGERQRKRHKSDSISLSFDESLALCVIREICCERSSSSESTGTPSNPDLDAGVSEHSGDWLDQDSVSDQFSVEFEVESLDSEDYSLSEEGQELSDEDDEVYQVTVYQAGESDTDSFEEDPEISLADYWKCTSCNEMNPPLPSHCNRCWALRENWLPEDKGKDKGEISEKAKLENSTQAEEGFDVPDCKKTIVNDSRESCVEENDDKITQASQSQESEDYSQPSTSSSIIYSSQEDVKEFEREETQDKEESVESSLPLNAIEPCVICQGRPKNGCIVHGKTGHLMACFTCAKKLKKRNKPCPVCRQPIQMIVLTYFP
#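 Test system: stable mammalian line carrying autodegrading MDM2–luciferase fusion reporter; quantity: 2000 cells in each well; times: 4 h cell settling then 2 h compound exposure, 37 °C; detection: luminescence with SteadyLite reagent, 15 min at room temperature; evaluation: percent signal gain over controls, blank-subtracted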
# Yeast lifespan up: compounds extending yeast replicative lifespan, primary screen, S. cerevisiae, OD615. S. cerevisiae growth with nicotinamide; deaD strain in restrictive glucose medium. inhibition of the nicotinamide effect, % at 10 µM. hit rate 0.68% among 130,000. AID 775, 2007;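 active = inhibition above a set limit, placed 3 SD over the median of all compounds, cut at about 26% in these data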;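 note: 0% = nicotinamide-treated wells and 100% = cells grown without nicotinamide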
#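 Assay system: DeaD-strain S. cerevisiae. Medium: CSMM-D glucose medium, restrictive. Reagent: nicotinamide, 1.5 mM, co-present with compound. Compound: 10 µM single point, 0.25% DMSO. Schedule: culture preincubation 4 h, compound exposure 48 h, both 30 °C. Detection: absorbance at 615 nm.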
# Yeast growth inh: growth inhibitors of yeast BB579 in restrictive medium, primary screen, yeast lifespan-shortening project, S. cerevisiae; OD615, 48 h; inhibition, % at 10 µM; hit rate 0.51% among 140,000;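 active = inhibition above a set limit, 3 SD over the mean compound inhibition, cut at about 44% in these data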
#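 Test system: Saccharomyces cerevisiae DeaD strain BB579, replicative lifespan model yeast | Buffer or medium: Restrictive CSMM-D medium | Doses: One dose, 10 µM compound with 0.25% DMSO | Incubation: 48 h exposure, 30 °C | Detection: Culture absorbance at 615 nm | Control set: Amphotericin B at 10 µg/mL as positive control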
# INS promoter inh: inhibitors of insulin promoter-driven GFP, primary screen, imaging, TRM-6 cells (human fetal islet line), eGFP reporter, cell count. reporter expression induced with tamoxifen. hit rate 0.9% among 130,000. inhibition, % at 2 µM;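 active = inhibition above the mean plus 3 SD, with well images judged a real hit on visual review, cut at about 60% in these data, passing the limit was not always enough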
# RAM efflux-def: 5-FOA growth of efflux-deficient control yeast, dose response, counter-screen for RAM network inhibitor project, S. cerevisiae, OD615; shares compounds with RAM inhibit; S. cerevisiae efflux-deficient reporter strain, 5-FOA growth OD615, 2 days; max inhibition, %; 1,200 tested, under 10 active; call rule not given here;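 note: plate controls were vehicle for no effect and reference inhibitor for full effect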
# The depositor's hits bear a star; / = not tested or not shown. The list is not random: actives were taken first. Their share in the collection is about 4%.
SMILES,Measles CPE,RAM inhibit,MDM2 E3 inh,Yeast lifespan up,Yeast growth inh,INS promoter inh,RAM efflux-def
COc1cccc(C(=O)C2CN(c3ccccc3)CC2c2ccc(Cl)cc2)c1 (stereo not drawn),5,15*,-8,5,-29,3,6
c1ccc(-c2nc(CSc3n[nH]c(-c4cccs4)n3)cs2)cc1,7,3,-7,-21,-23,-44,/
CCOc1ccc(N(CC(=O)NC2CCCC2)C(=O)CSc2nnc(COc3ccccc3)o2)cc1,2,4,-3,-1,-46,35,/
CCCSC1=N/C(=C/c2ccsc2)C(=O)N1c1ccccc1,5,12*,0,-1,-26,0,1
CCN(CC)S(=O)(=O)c1cc(NS(=O)(=O)c2c(Cl)cccc2Cl)ccc1C,7,14*,-6,28*,-52,-46,2
CC1=C(C(=O)OCc2ccccc2)C(c2ccc(C(C)(C)C)cc2)NC(=O)N1CCCCCC(=O)O (stereo not drawn),6,18*,/,6,-45,38,6
CCCC(=O)OCCNc1cc(SCc2ccco2)c2nonc2c1[N+](=O)[O-],9,14*,-13,2,-2,37,3
O=C(c1ccc([N+](=O)[O-])cc1)N1CCSC1c1cccc(Cl)c1 (stereo not drawn),/,3,-7,/,/,-8,/
Cc1nc2ccccn2c1C(=O)N=Nc1c(O)[nH]c2ccccc12,8,3,-17,-2,-44,6,/
CCN1/C(=C/C=C/C=C/c2sc3ccccc3[n+]2CC)Sc2ccccc21,0,22*,/,14,84*,-355,9
O=C(CN(C(=O)CSc1nnc(COc2ccccc2)o1)c1ccc(F)cc1)NC1CCCC1,6,15*,-11,5,-37,/,2
O=C(N/N=C\c1ccc(COc2ccc([N+](=O)[O-])cc2)o1)c1cccc(Cl)c1,6,2,-2,-4,-12,43,/
CSc1nc(SCC(N)=O)c2c3c(sc2n1)CN(C)CC3,12,0,-20,-14,-27,-42,/
COC(=O)C1=CN(Cc2cccs2)C=C(C(=O)OC)C1c1cccc(Cl)c1,/,13*,-8,/,/,/,2
CS(=O)(=O)N1CCC(C(=O)N2CCN(C(c3ccccc3)c3ccccc3)CC2)CC1,/,0,-13,/,/,/,/
Cc1nc(NC(=O)/C=C/c2ccccc2)sc1C(=O)N1CCCCC1,/,1,-19,/,/,-13,/
O=C(Cc1ccc(Br)cc1)NC1CCSC1=O (stereo not drawn),/,0,-3,/,/,12,/
N#Cc1c(/N=C/C=C/c2ccccc2)sc2c1CCCC2,26,3,-3,-9,-2,/,/
CC(C)CNC(=O)c1ccccc1NC(=O)c1ccc(CSc2ccccc2)cc1,0,18*,-86,4,-42,45,7
CCOC(=O)C1=C(CC)Nc2ccccc2N=C1NC(=O)c1cc(S(=O)(=O)N(C)C)ccc1Cl,3,13*,-25,-5,-17,-18,4
CCCC(=O)C1=C(O)C(C(=O)OC)C(C)(C)CC1=Nc1cccc2ccccc12 (stereo not drawn),7,12*,-5,/,-2,-106,4
COc1ccc(/C=C2\SC(=O)N(CCC(=O)Nc3ccccc3)C2=O)cc1OC,13,13*,-1,-2,-39,4,2
CC(C)=CCc1c(O)c(CC=C(C)C)c2c(c1O)C(=O)CC(c1ccc(O)cc1)O2 (stereo not drawn),/,13*,-3,/,/,/,5
CCSC1=N/C(=C/c2ccsc2)C(=O)N1c1ccccc1,25,12*,-11,0,-29,27,3
CCOP(=O)(c1ccccc1)C(O)c1ccccc1 (stereo not drawn),2,1,1,3,-14,3,/
SMILES,Measles CPE,RAM inhibit,MDM2 E3 inh,Yeast lifespan up,Yeast growth inh,INS promoter inh,RAM efflux-def
COc1cccc(CN(c2ccc3c(c2)CCC3)S(=O)(=O)c2ccc(-n3cnnn3)c(OC)c2)c1,6,6,-9,5,-17,14,/
CC(NC(=O)c1ccc(OC2CCN(S(=O)(=O)N(C)C)CC2)cc1)C1CC1 (stereo not drawn),/,0,-23,/,/,/,/
OCCC1CN(Cc2cc3c(cc2Cl)OCO3)CCN1Cc1ccccc1 (stereo not drawn),/,0,-11,/,/,/,/
CO/N=C/C(=N\Nc1ccc(OC)cc1)C(=O)c1ccc(OC)cc1,6,12*,-15,-5,-38,-6,2
CCN(CC)Cc1c(O)ccc2occ(C(=O)c3ccc(OC)cc3)c12,5,0,-8,/,-50,-105,/
OCCN(CCO)CC(O)COc1ccc(Br)cc1 (stereo not drawn),/,/,-4,/,/,/,/
Nc1cc2c(cc1C(=O)c1ccccc1)OCCO2,10,-1,17,-20,-28,18,/
CNc1cc(N2CCN(S(=O)(=O)N(C)C)CC2)ccc1[N+](=O)[O-],/,0,-5,/,/,/,/
COc1ccc(/C=C/C(=O)c2sc(-c3ccccc3)nc2C)cc1,15,13*,-11,-4,-50,/,1
O=C1c2cccc3c(O)ccc(c23)C(=O)N1Cc1ccco1,/,5,6,/,/,/,/
Cc1ccc(-n2ncc3c(SCc4ccccc4)ncnc32)cc1,35*,12*,10,8,-43,-9,3
CCOC(=O)c1cnc(SC)nc1Oc1cccc(NS(=O)(=O)c2ccccc2)c1,20,6,-12,3,-14,30,/
CCOC(=O)c1c(C)[nH]c(C(=O)C(C)Sc2ccc(Cl)cc2)c1C (stereo not drawn),3,12*,0,-17,-69,-39,3
COc1ccc(C(=O)NNC(=O)CSc2nnc(-c3cccnc3)n2C)cc1,/,1,-14,/,/,/,/
CN(Cc1cc(-c2ccccc2)on1)C(=O)c1cc(COc2c(F)cccc2F)on1,/,21*,-2,/,/,/,2
Cc1[nH]nc(SCC(=O)NC2CCCCC2)c1[N+](=O)[O-],/,-1,-17,/,/,/,/
COc1ccc(-c2csc(CCN3N=C(C)CC3=O)n2)cc1,/,0,-20,/,/,50,/
COc1ccc(N(C)S(=O)(=O)c2cccc(C(=O)OCC(=O)Nc3sc4c(c3C#N)CCCCC4)c2)cc1,7,11*,-18,5,-9,11,2
